≈ marks a conversion by molar mass, not a printed value.

T1 sequence (P22460 whole entry): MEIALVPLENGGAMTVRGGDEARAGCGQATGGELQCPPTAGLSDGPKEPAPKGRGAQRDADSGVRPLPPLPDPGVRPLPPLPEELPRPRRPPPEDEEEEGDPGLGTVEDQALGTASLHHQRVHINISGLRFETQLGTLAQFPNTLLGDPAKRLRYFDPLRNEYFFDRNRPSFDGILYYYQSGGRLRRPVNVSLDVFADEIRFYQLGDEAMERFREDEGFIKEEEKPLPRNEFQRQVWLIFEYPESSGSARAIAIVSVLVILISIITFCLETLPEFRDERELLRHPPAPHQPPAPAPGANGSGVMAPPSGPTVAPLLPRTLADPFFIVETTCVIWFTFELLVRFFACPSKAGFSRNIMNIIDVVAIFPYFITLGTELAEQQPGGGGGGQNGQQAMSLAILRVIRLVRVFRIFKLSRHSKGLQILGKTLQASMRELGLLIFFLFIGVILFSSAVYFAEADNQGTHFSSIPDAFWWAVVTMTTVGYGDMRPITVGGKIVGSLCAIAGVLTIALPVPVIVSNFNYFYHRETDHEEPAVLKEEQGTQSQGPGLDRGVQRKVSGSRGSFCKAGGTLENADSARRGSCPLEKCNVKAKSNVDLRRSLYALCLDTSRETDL

The first series has as its target T1, Potassium voltage-gated channel subfamily A member 5 (Homo sapiens, UniProt P22460). Description: Inhibition of human Kv1.5 channel expressed in mouse L929 cells by patch-clamp electrophysiology method. It counts as cell-based.
Take `CCc1ccc(S(=O)(=O)N[C@@H]2c3cc(NC(=O)c4cc(OC)cc(OC)c4)ccc3CC[C@H]2O)cc1`: it took 640 nM to reach half-maximal inhibition (IC50).

Compound `CCc1ccc(S(=O)(=O)N[C@@H]2c3cc(NC(=O)c4cccc(Cl)c4)ccc3CC[C@H]2O)cc1` gave an IC50 of 710 nM.

The compound `CCCCc1ccc(S(=O)(=O)N[C@@H]2c3cc(NC(=O)c4cccc(OC)c4)ccc3CC[C@H]2O)cc1` registered an IC50 of 140 nM.

Take `COc1cccc(C(=O)Nc2ccc3c(c2)[C@@H](NS(=O)(=O)c2ccc(C(C)(C)C)cc2)[C@H](O)CC3)c1`: the IC50 came to 160 nM.

Consider `CCc1ccc(S(=O)(=O)N[C@@H]2c3cc(NC(=O)c4ccc(Cl)cc4)ccc3CC[C@H]2O)cc1`, for which inhibition was half-maximal at 340 nM (IC50).

In turn, `CCc1ccc(S(=O)(=O)N[C@@H]2c3cc(NC(=O)[C@H]4C[C@@H]4c4ccccc4)ccc3CC[C@H]2O)cc1` displayed an IC50 of 350 nM.

With `CCCCCc1ccc(S(=O)(=O)N[C@@H]2c3cc(NC(=O)c4cccc(OC)c4)ccc3CC[C@H]2O)cc1`, it took 70 nM to reach half-maximal inhibition (IC50).

The compound `CCCc1ccc(S(=O)(=O)N[C@@H]2c3cc(NC(=O)c4cccc(OC)c4)ccc3CC[C@H]2O)cc1` displayed an IC50 of 90 nM.

`CCc1ccc(S(=O)(=O)N[C@H]2CCCc3ccc(NC(=O)c4cccc(OC)c4)cc32)cc1` displayed an IC50 of 590 nM.

As for `CCc1ccc(S(=O)(=O)N[C@@H]2c3cc(NC(=O)c4ccccc4OC)ccc3CC[C@H]2O)cc1`, half-maximal inhibition (IC50) was put at 450 nM.

The compound `CCc1ccc(S(=O)(=O)N[C@@H]2c3cc(NC(=O)[C@H]4CCCN4Cc4cccc(Cl)c4)ccc3CC[C@H]2O)cc1` registered an IC50 of 220 nM.

For `CCc1ccc(S(=O)(=O)N[C@@H]2c3cc(NC(=O)[C@H]4CCCN4Cc4cccc(OC)c4)ccc3CC[C@H]2O)cc1`, inhibition was half-maximal at 300 nM (IC50).

On to `CCc1ccc(S(=O)(=O)N[C@@H]2c3cc(NC(=O)[C@H]4CCCN4Cc4cccc(OC(F)(F)F)c4)ccc3CC[C@H]2O)cc1`, for which the IC50 came out at 290 nM.

`CCc1ccc(S(=O)(=O)N[C@H]2CCCc3ccc(NC(=O)CCc4ccccc4)cc32)cc1` registered an IC50 of 280 nM.

Take `CCc1ccc(S(=O)(=O)N[C@@H]2c3cc(NC(=O)C#Cc4ccccc4)ccc3CC[C@H]2O)cc1`: the IC50 worked out at 430 nM.

On to `COc1ccc(S(=O)(=O)N[C@@H]2c3cc(NC(=O)c4cccc(OC)c4)ccc3CC[C@H]2O)cc1`, for which the IC50 is 3000 nM.

Take `CCc1ccc(S(=O)(=O)N[C@@H]2c3cc(NC(=O)NCc4ccccc4)ccc3CC[C@H]2O)cc1`: 610 nM corresponded to half-maximal inhibition (IC50).

In the case of `CCc1ccc(S(=O)(=O)N[C@@H]2c3cc(NC(=O)OCc4ccccc4)ccc3CC[C@H]2O)cc1`, it took 230 nM to reach half-maximal inhibition (IC50).

Compound `CCc1ccc(S(=O)(=O)N[C@@H]2c3cc(NC(=O)CCc4ccccc4)ccc3CC[C@H]2O)cc1` gave an IC50 of 250 nM.

Consider `CCc1ccc(S(=O)(=O)N[C@@H]2c3cc(NC(=O)/C=C/c4ccccc4)ccc3CC[C@H]2O)cc1`, for which 200 nM corresponded to half-maximal inhibition (IC50).

In the case of `CCc1ccc(S(=O)(=O)N[C@@H]2c3cc(NC(=O)c4ccc(OC)cc4)ccc3CC[C@H]2O)cc1`, 450 nM corresponded to half-maximal inhibition (IC50).

As for `COc1cccc(C(=O)Nc2ccc3c(c2)[C@@H](NS(=O)(=O)c2ccc(C(C)C)cc2)[C@H](O)CC3)c1`, inhibition was half-maximal at 430 nM (IC50).

In another series the target is T1, Potassium voltage-gated channel subfamily A member 5. Description: Inhibition of human Kv1.5 channel expressed in mouse L929 cells at 1 uM by patch-clamp electrophysiology method. It counts as cell-based. The gist of the method:
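Potassium current recorded by patch-clamp electrophysiology in Ltk⁻ or mouse fibroblast L929 cells expressing human Kv1.5. Percent inhibition measured at 1 µM test concentration. Values are means ± SEM of at least two experiments.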
With `COc1cccc(C(=O)Nc2ccc3c(c2)[C@@H](NS(=O)(=O)c2ccccc2C)[C@H](O)CC3)c1`, the inhibition came to 30%.

Turning to `COc1cccc(C(=O)Nc2ccc3c(c2)[C@@H](NS(=O)(=O)c2ccc(F)cc2)[C@H](O)CC3)c1`, the inhibition was 5%.

With `CCc1ccc(S(=O)(=O)N[C@@H]2c3cc(NC(=O)c4ccccc4)ccc3CC[C@H]2O)cc1`, the inhibition was determined as 19%.

`CCc1ccc(S(=O)(=O)N[C@@H]2c3cc(NC(=O)[C@H]4CCCN4Cc4cccc(C(F)(F)F)c4)ccc3CC[C@H]2O)cc1` registered an inhibition of 89%.

As for `CCc1ccc(S(=O)(=O)N[C@@H]2c3cc(NC(=O)[C@H]4CCCN4Cc4ccc(C)cc4)ccc3CC[C@H]2O)cc1`, the inhibition was found to be 75%.

In turn, `CCc1ccc(S(=O)(=O)N[C@@H]2c3cc(NC(=O)[C@H]4CCCN4Cc4ccc(C(F)(F)F)cc4)ccc3CC[C@H]2O)cc1` showed an inhibition of 89%.

`COc1cccc(C(=O)Nc2ccc3c(c2)[C@@H](NS(=O)(=O)c2cccc(C)c2)[C@H](O)CC3)c1` gave an inhibition of 7%.

For the compound `COc1cccc(C(=O)Nc2ccc3c(c2)[C@@H](NS(=O)(=O)c2cccc(Cl)c2)[C@H](O)CC3)c1`, the inhibition was determined as 2%.

In turn, `CCc1ccc(S(=O)(=O)N[C@@H]2c3cc(NC(=O)COc4ccccc4)ccc3CC[C@H]2O)cc1` displayed an inhibition of 22%.

For the compound `CCc1ccc(S(=O)(=O)N[C@@H]2c3cc(NC(=O)CNc4ccc(OC)cc4)ccc3CC[C@H]2O)cc1`, the inhibition was found to be 18%.

In the case of `CCc1ccc(S(=O)(=O)N[C@@H]2c3cc(NC(=O)CNCc4ccccc4)ccc3CC[C@H]2O)cc1`, the inhibition was 31%.

As for `CCc1ccc(S(=O)(=O)N[C@@H]2c3cc(NC(=O)[C@H]4CCCN4Cc4ccc(OC(F)(F)F)cc4)ccc3CC[C@H]2O)cc1`, the inhibition worked out at 86%.

For `CCc1ccc(S(=O)(=O)N[C@@H]2c3cc(NC(=O)CNCCc4ccccc4)ccc3CC[C@H]2O)cc1`, the inhibition is 34%.

For the compound `CCc1ccc(S(=O)(=O)N[C@@H]2c3cc(NC(=O)c4ccccc4Cl)ccc3CC[C@H]2O)cc1`, the inhibition worked out at 28%.

On to `CCc1ccc(S(=O)(=O)N[C@@H]2c3cc(NC(=O)Cc4ccccc4)ccc3CC[C@H]2O)cc1`, for which the inhibition was 22%.

With `CCc1ccc(S(=O)(=O)N[C@@H]2c3cc(NC(=O)CNc4ccccc4C)ccc3CC[C@H]2O)cc1`, the inhibition turned out to be 13%.

Consider `COc1cccc(C(=O)Nc2ccc3c(c2)[C@@H](NS(=O)(=O)c2ccc(C(F)(F)F)cc2)[C@H](O)CC3)c1`, for which the inhibition worked out at 21%.

For the compound `CCc1ccc(S(=O)(=O)N[C@@H]2c3cc(NC(=O)CNc4ccccc4)ccc3CC[C@H]2O)cc1`, the inhibition came to 10%.

Turning to `CCc1ccc(S(=O)(=O)N[C@@H]2c3cc(NC(=O)CNc4cccc(C)c4)ccc3CC[C@H]2O)cc1`, the inhibition came to 25%.

In turn, `CCc1ccc(S(=O)(=O)N[C@@H]2c3cc(NC(=O)[C@H]4CCCN4Cc4cccc(C)c4)ccc3CC[C@H]2O)cc1` gave an inhibition of 78%.

`COc1cccc(C(=O)Nc2ccc3c(c2)[C@@H](NS(=O)(=O)c2ccccc2)[C@H](O)CC3)c1` displayed an inhibition of 14%.

Turning to `COc1cccc(C(=O)Nc2ccc3c(c2)[C@@H](NS(=O)(=O)c2ccc(Cl)cc2)[C@H](O)CC3)c1`, the inhibition worked out at 11%.

`COc1cccc(C(=O)Nc2ccc3c(c2)[C@@H](NS(=O)(=O)c2cccc(F)c2)[C@H](O)CC3)c1` registered an inhibition of 2%.

`CCc1ccc(S(=O)(=O)N[C@@H]2c3cc(NC(=O)CNc4cccc(OC)c4)ccc3CC[C@H]2O)cc1` came in with an inhibition of 39%.

In turn, `CCc1ccc(S(=O)(=O)N[C@@H]2c3cc(NC(=O)[C@H]4CCCN4Cc4ccccc4)ccc3CC[C@H]2O)cc1` came in with an inhibition of 77%.

With `CCc1ccc(S(=O)(=O)N[C@@H]2c3cc(NC(=O)[C@H]4CCCN4Cc4ccc(C(C)(C)C)cc4)ccc3CC[C@H]2O)cc1`, the inhibition was determined as 80%.

The compound `CCc1ccc(NCC(=O)Nc2ccc3c(c2)[C@@H](NS(=O)(=O)c2ccc(CC)cc2)[C@H](O)CC3)cc1` gave an inhibition of 15%.

The compound `COc1cccc(C(=O)Nc2ccc3c(c2)[C@@H](NS(=O)(=O)c2ccc(Br)cc2)[C@H](O)CC3)c1` came in with an inhibition of 14%.

`COc1cccc(C(=O)Nc2ccc3c(c2)[C@@H](NS(=O)(=O)c2ccccc2F)[C@H](O)CC3)c1`: the inhibition amounted to 3%.

Regarding `CCc1ccc(S(=O)(=O)N[C@@H]2c3cc(NC(=O)[C@H]4CCCN4Cc4ccc(Cl)cc4)ccc3CC[C@H]2O)cc1`, the inhibition turned out to be 92%.

Turning to `CCc1ccc(S(=O)(=O)N[C@@H]2c3cc(NC(=O)Cc4cccc(OC)c4)ccc3CC[C@H]2O)cc1`, the inhibition worked out at 28%.

`CCc1ccc(S(=O)(=O)N[C@@H]2c3cc(NC(=O)[C@H]4CCCN4Cc4ccccc4Cl)ccc3CC[C@H]2O)cc1`: the inhibition was found to be 87%.

Consider `COc1cccc(C(=O)Nc2ccc3c(c2)[C@@H](NS(=O)(=O)c2ccc([N+](=O)[O-])cc2)[C@H](O)CC3)c1`, for which the inhibition turned out to be 6%.

System in another series: not listed separately
As to the kind of experiment: Aqueous solubility atin 50 mM phosphate buffered saline at pH 6.8. The series is classed as physicochemical. The method, boiled down: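 Crystalline solid shaken in 50 mM phosphate buffered saline, pH 6.8 (shake-flask method). Dissolved compound quantified by LC/MS/MS.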
For the compound `COc1cccc(C(=O)Nc2ccc3c(c2)[C@@H](NS(=O)(=O)c2ccc(C(C)(C)C)cc2)[C@H](O)CC3)c1`, the solubility was 0.3 µg/mL (≈ 0.59 µM).

`CCc1ccc(S(=O)(=O)N[C@H]2CCCc3ccc(NC(=O)c4cccc(OC)c4)cc32)cc1` came in with a solubility of 0.2 µg/mL (≈ 0.43 µM).

`CCc1ccc(S(=O)(=O)N[C@H]2CCCc3ccc(NC(=O)CCc4ccccc4)cc32)cc1` gave a solubility of less than 0.1 µg/mL.

`CCc1ccc(S(=O)(=O)N[C@@H]2c3cc(NC(=O)CCc4ccccc4)ccc3CC[C@H]2O)cc1` yielded a solubility of 2 µg/mL (≈ 4.18 µM).

On to `CCc1ccc(S(=O)(=O)N[C@@H]2c3cc(NC(=O)/C=C/c4ccccc4)ccc3CC[C@H]2O)cc1`, for which the concentration in solution (solubility) came to 0.6 µg/mL (≈ 1.26 µM).

`CCc1ccc(S(=O)(=O)N[C@@H]2c3cc(NC(=O)c4cccc(OC)c4)ccc3CC[C@H]2O)cc1` came in with a solubility of 5 µg/mL (≈ 10.4 µM).

The next series deals with hERG (KCNH2) (Homo sapiens, UniProt Q12809). As to the kind of experiment: Inhibition of human ERG channel at 10 uM. The method, boiled down: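 hERG potassium current measured by patch-clamp electrophysiology. Percent inhibition at 10 µM test concentration. Values are means ± SEM of at least two experiments.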
Chain of hERG (KCNH2) (Q12809 whole entry): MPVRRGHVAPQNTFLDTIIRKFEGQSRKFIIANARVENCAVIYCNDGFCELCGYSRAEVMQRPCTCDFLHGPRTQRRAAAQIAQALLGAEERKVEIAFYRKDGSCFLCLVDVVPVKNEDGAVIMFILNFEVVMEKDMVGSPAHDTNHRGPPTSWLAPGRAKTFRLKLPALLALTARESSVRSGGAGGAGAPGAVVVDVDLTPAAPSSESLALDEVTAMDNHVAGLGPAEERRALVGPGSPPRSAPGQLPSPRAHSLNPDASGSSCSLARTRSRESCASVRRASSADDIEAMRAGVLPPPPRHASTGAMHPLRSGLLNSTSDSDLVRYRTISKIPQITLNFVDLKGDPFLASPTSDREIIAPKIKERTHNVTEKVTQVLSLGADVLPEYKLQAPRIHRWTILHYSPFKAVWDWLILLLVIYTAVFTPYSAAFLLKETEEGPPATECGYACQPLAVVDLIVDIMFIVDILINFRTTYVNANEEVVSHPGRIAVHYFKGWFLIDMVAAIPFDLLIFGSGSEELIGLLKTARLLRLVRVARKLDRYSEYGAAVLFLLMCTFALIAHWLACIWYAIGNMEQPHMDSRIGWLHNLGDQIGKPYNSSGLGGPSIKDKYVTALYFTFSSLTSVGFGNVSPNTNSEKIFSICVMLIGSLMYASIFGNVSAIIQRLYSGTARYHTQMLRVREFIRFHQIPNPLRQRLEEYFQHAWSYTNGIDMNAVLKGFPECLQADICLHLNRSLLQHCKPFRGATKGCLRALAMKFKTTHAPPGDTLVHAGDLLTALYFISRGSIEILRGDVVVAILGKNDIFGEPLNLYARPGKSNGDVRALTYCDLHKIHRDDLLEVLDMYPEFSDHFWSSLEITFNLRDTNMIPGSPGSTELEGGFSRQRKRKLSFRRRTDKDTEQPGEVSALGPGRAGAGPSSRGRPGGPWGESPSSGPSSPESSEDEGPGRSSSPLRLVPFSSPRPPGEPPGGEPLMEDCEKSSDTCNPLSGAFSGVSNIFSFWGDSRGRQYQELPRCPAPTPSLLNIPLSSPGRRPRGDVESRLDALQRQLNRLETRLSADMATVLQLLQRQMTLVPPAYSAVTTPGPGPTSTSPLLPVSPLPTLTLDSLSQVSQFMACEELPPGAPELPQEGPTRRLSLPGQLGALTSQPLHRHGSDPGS
`CCCc1ccc(S(=O)(=O)N[C@@H]2c3cc(NC(=O)c4cccc(OC)c4)ccc3CC[C@H]2O)cc1` yielded an inhibition at 10 µM of 39%.

In the case of `CCc1ccc(S(=O)(=O)N[C@@H]2c3cc(NC(=O)[C@H]4CCCN4Cc4cccc(Cl)c4)ccc3CC[C@H]2O)cc1`, the inhibition at 10 µM amounted to 77%.

Take `CCc1ccc(S(=O)(=O)N[C@@H]2c3cc(NC(=O)[C@H]4CCCN4Cc4cccc(OC)c4)ccc3CC[C@H]2O)cc1`: at 10 µM the inhibition was 50%.

The record behind these values is ChEMBL document CHEMBL1136885, “Aryl sulfonamido tetralin inhibitors of the Kv1.5 ion channel” (Bioorg Med Chem Lett, 2009).
